# Laboratory results from publication PMC6425477 (ACS chemical biology, 2018).
# What was measured:
# [1] = test system: D456 GBM PDX cells; experiment: Cell growth; assay type: cell-based, human
# How it was run: (§1)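 D456 pediatric primary GBM PDX cells and normal human astrocytes were treated in the same manner with test compound (DMSO stock) at 5, 20 and 50 μM for 7 days. Growth was read by cell titer. IC50 came from non-linear regression. D456 and NHA were compared by one-way ANOVA with Dunnett's multiple comparisons.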
# [2] = test system: GBM PDX cell lines, D456, GBM157, and 1016; experiment: 2-NBDG glucose uptake in three GBM PDX cell lines; assay type: cell-based, human; details: 50 μM; all cells tested (D456, GBM157, 1016)
# How it was run: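 2-NBDG uptake in D456, GBM157 and 1016 GBM PDX cells, run per the manufacturer's protocol. Test compound (DMSO stock) at 50 μM. Data averaged from 2 experiments with n=3 per group. Compared by one-way ANOVA with Tukey's multiple comparisons.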
# [3] = test system: GBM PDX cells; experiment: Extracellular flux analysis glycolytic stress test; assay type: cell-based, human; details: 50 μM; for increase in ECAR following the addition of oligomycin: 4 hours
# How it was run: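 Glycolysis stress test on a Seahorse XF96 flux analyzer in GBM PDX cells. Cells were glucose-starved with test compound at 50 μM for 4 h, then given glucose, oligomycin and 2-DG in turn. Glycolysis = ECAR after glucose minus basal. Capacity and reserve are derived from ECAR before and after 2-DG and oligomycin. Two experiments, n=6; mean ± sem; Student's t-test versus control.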
# [4] = test system: D456 GBM PDX cells; experiment: 2-deoxyglucose; assay type: cell-based, human
# [5] = test system: normal human astrocytes (NHAs); experiment: Cell growth / toxicity in normal human astrocytes; assay type: cell-based; details: for growth inhibition of GBM PDX cells compared to NHAs: D456 GBM PDX vs NHAs, 5, 20, 50 μM, 7 days
# How it was run: as §1
# [6] = test system: D456 GBM PDX cells; experiment: Glucose uptake; assay type: cell-based, human
# How it was run: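 D456 GBM PDX cells were given test compound over a range of concentrations. Glucose uptake was read by 2-NBDG, per the manufacturer's protocol. IC50 for glucose uptake came from a curve-fit model.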
# [7] = test system: GLUT1; details: pharmacological inhibition of GLUT1; cited from earlier work
# [8] = dose-response, Supporting Information Figure 3c
SMILES,inhibition of D456 GBM PDX cell growth (in words) ([1]; 5 μM),inhibition of glucose uptake (2-NBDG) [2],glycolytic capacity (ECAR before 2-DG minus ECAR after 2-DG) [3],glycolytic reserve capacity (ECAR after Oligo minus ECAR before Oligo) [3],increase in ECAR following the addition of oligomycin [3],ECAR ascribed to glycolysis after injection of glucose ([3]; 4 hours glucose starvation before glucose),decrease in glucose uptake (2-DG) [4],glucose uptake compared to control (2-DG) [4] [%],toxicity to NHAs [5],growth inhibition of GBM PDX cells compared to NHAs [5],"plateau of glucose uptake inhibition [6, 8] [%]","threshold concentration at which glucose uptake inhibition plateaus [6, 8]",tumor formation capabilities of TICs [7],"GBM PDX cell growth (in words) ([1]; GBM PDX cells, line not given, Supplementary Figure 5b)","inhibition of glucose uptake (in words) ([6]; D456 GBM PDX cells, Supporting Information Figures 4 and 5)","IC50 ([1]; read-out: IC50 for growth inhibition, D456 GBM PDX cells, 7 days) [µM]","IC50 ([6]; read-out: IC50 for glucose uptake, Supporting Information Figure 3c) [µM]"
O=C1CC(c2ccc(-c3ccn[nH]3)s2)c2cc(N3CCNC3=O)ccc2N1 (stereo not shown) [SRI-37683],almost completely inhibited,40–50%,decrease,decrease,inhibited an increase in ECAR,significantly inhibited,approximately 40%,60,minimal toxicity,significantly stronger growth inhibition,~50,approximately 3 μM,,,,,
"O=C(Oc1cccc(F)c1OC(=O)c1cccc(O)c1)c1cccc(O)c1 [WZB117, 2-Fluoro-6-(m-hydroxybenzoyloxy) Phenyl m-Hydroxybenzoate]",,,,,,,,,,,,,decrease the tumor formation capabilities of TICs,,,,
"O=c1c(-c2ccc(O)cc2)coc2cc(O)cc(O)c12 [genistein, reference compound]",,,,,,,,,,,,,,did reduce GBM PDX cell growth,inhibited glucose uptake,,
O=C1CC(c2cccc3[nH]ccc23)c2ccc(NC(=O)c3cccnc3)cc2N1 (stereo not shown) [SRI-37684],,40–50%,decrease,decrease,inhibited an increase in ECAR,,~50%,50,minimal toxicity,significantly stronger growth inhibition,,,,,,8.6,33
